Broadly, the viability is a read-out of living cells in per cent, often relative to untreated cells. In general, inhibition refers to the change of the read-out against control, counted positive when it falls.

The nature of experiment [1]: Her2 expression decrease, cell viability multiplex – SKBR3 breast tumor cells, AlphaScreen, ATP viability, primary screen (AID 461;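 active means Her2 level under about 52% in both replicate screens, with viability over 70% of control, limit read from the data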;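 on Her2 level: lower value means less Her2 protein in the cells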;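 on viability: percent of carrier control wells set as 100% viability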). To be noted: SKBR3 Her2 protein level, 18-24 h, measured here: SKBR3 viability, ATP luminescence, at 10 µM. Background: In Alpha technology, singlet oxygen from a donor bead excites a nearby acceptor bead.
In experiment [2] the target is Receptor tyrosine-protein kinase erbB-2 (Homo sapiens) (UniProt P04626). Described as above. To be noted: 18-24 h, at 10 µM, stronger effect = lower value.
Experiment [3] in a line: reduced viability of SK-BR-3 breast cancer cells – cell-based, 24 h, human, pilot screen (AID 572;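 active means viability at or below 10% of carrier control in both of two separate runs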;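 further: compound exposure lasted between 18 and 24 h rather than exactly 24 h; 100% = carrier-treated control wells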). To be noted: SK-BR-3 viability, CellTiter-Glo luminescence, at 10 µM, stronger effect = lower value.
Experiment [4] can be described thus: HUVEC growth inhibition – cell-based, human, primary screen (AID 575;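 active means viability at or below 30% in both replicate assays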;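 further: 100% = median of untreated cell wells with 0.1% DMSO on each plate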). The settings on record: HUVEC proliferation, CellTiter-Glo luminescence, 72 h; at 10 µM; stronger effect = lower value. A digest of the protocol:
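Timing: 72 h treatment at 37 °C; material: HUVEC primary cells; technique: CellTiter-Glo luminescence measuring cellular ATP; controls: vehicle and MePR control wells; measure: percent of median DMSO-control luminescence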
(In general: ATP-based viability assays read luminescence as a measure of living cells.)

A short description of experiment [5]: H69AR cell proliferation blockers – human, duplicate replicates, primary screen (AID 580;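 active means viability at or under a set limit in both replicates, limit being median viability minus 3 SD, cut at about 48% in these data, passing the limit was not always enough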;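 further: 100% = mean luminescence of untreated wells and 0% = no signal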). To be noted: H69AR lung tumor cells viability, ATP luminescence, 72 h; at 10 µM; stronger effect = lower value.
The nature of experiment [6]: MRP1 drug-resistance reversers in H69AR cells – cell-based, doxorubicin co-treatment, pilot screen (AID 601). To be noted: CellTiter-Glo, 72 h, at 10 µM; for differential viability (reversal): stronger effect = higher value.
Experiment [7] can be described thus: yeast transport mutant growth inhibition pilot in 384-well plates, post-Golgi transport modulator project (AID 636; in the data active means inhibition above about 31%). The settings on record: absorbance 615 nm, about 18 h, stronger effect = higher value.
A short description of experiment [8]: growth suppression of yeast trafficking mutant, preliminary HTS, modulators of trafficking downstream of Golgi apparatus project, 1536-format plate, OD 615 nm (AID 637; in the data active means inhibition above about 30%). To be noted: yeast transport mutant growth, absorbance 615 nm, 18 h; stronger effect = higher value.
[9] abbreviates: H69AR cells + 2 uM doxorubicin, measured here: viability with 2 uM doxorubicin, stronger effect = lower value.
[10] abbreviates: H69AR cells, compound alone cytotoxicity.

Active and inactive are the calls of the source.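 How the source made its calls, unless noted: active means viability loss from added drug above about 55%, and viability with drug at most 40%, in both replicates (limit read from the data, passing the limit was not always enough); inconclusive means both conditions met in only one replicate; inactive means neither replicate meets both conditions.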

Receptor tyrosine-protein kinase erbB-2 (Homo sapiens), sequence (P04626 whole entry, looked up): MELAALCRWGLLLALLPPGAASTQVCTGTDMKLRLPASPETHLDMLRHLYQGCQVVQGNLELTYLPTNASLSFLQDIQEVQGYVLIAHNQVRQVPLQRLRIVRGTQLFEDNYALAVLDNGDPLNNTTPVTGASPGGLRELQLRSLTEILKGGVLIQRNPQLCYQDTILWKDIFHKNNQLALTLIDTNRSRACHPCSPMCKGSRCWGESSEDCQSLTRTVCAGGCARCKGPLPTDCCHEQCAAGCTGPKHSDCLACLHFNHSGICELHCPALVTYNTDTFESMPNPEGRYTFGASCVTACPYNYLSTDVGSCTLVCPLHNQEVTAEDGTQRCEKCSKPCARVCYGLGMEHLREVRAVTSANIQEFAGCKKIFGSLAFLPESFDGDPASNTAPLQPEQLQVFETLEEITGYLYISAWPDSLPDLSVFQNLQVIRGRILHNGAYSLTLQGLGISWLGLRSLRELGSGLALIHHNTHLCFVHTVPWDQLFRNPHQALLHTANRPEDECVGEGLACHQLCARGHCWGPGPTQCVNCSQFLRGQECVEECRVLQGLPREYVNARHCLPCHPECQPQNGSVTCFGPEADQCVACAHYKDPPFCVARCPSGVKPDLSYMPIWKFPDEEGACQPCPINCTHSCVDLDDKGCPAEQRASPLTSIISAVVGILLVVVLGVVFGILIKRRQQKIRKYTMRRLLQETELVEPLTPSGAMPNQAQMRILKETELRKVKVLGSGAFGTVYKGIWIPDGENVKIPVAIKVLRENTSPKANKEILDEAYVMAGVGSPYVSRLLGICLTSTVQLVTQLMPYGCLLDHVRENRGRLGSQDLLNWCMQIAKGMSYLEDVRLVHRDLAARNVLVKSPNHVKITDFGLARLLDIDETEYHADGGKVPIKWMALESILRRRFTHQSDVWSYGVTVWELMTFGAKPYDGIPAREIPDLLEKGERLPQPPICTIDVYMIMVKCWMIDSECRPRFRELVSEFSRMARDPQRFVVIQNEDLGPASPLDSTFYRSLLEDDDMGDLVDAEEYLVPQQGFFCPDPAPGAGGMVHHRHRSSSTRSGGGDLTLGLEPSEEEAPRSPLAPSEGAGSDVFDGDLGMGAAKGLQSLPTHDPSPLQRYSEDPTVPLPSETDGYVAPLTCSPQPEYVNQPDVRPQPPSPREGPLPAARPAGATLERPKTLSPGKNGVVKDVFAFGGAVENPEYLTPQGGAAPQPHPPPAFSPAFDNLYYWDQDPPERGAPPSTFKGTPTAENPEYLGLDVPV

As for `COC(=O)c1ccc(CSc2nc(-c3ccc(OC)cc3)nc3c2c(=O)n(C)c(=O)n3C)o1`, the viability in experiment [1] was 100%; in experiment [3], 100% (inactive); in experiment [4], 85.8% (inactive); in experiment [5] it was 77.4% (inactive); in experiment [6] (setting [9]), 89%; in experiment [6] (setting [10]), 77.4%. For the same molecule, the Her2 level in experiment [2] is 74% (inactive). In addition, the differential viability (reversal) in experiment [6] (H69AR cells + 2 uM doxorubicin) was -11.5% (inactive). The inhibition in experiment [7] was -4.8% (inactive); in experiment [8] it was -3.11% (inactive).
Turning to `COC(=O)c1c(NC(=O)CSc2nnc(-c3cccnc3)n2Cc2ccco2)sc(C)c1C`, the viability in experiment [1] was 87%; in experiment [3], 87% (inactive); in experiment [4], 71.5% (inactive); in experiment [5] it was 83.7% (inactive); in experiment [6] (setting [9]), 74.5%; in experiment [6] (setting [10]), 83.7%. In addition, in experiment [2], the Her2 level was 77% (inactive). Also, the differential viability (reversal) in experiment [6] (H69AR cells + 2 uM doxorubicin) was 9.16% (inactive). Also, the inhibition is -5.14% (inactive) in experiment [7] and -6.03% (inactive) in experiment [8].
As for `CCOC(=O)C1CCN(C(=O)C2(NC(=O)Nc3ccccc3Cl)CCCCC2)CC1`, the viability in experiment [1] was 133%; in experiment [3], 133% (inactive); in experiment [4], 105% (inactive); in experiment [5], 87.9% (inactive); in experiment [6] (setting [9]) it was 80.2%; in experiment [6] (setting [10]) it was 87.9%. The Her2 level in experiment [2] was 98% (inactive). For the same molecule, in experiment [6] (H69AR cells + 2 uM doxorubicin), the differential viability (reversal) is 7.69% (inactive). For the same molecule, the inhibition was -1.95% (inactive) in experiment [7] and -1.11% (inactive) in experiment [8].
Consider `Nc1c(C(=O)NCCc2ccccc2)nnn1Cc1ccccc1`, for which the viability in experiment [1] was 108%; in experiment [3], 108% (inactive); in experiment [4], 89% (inactive); in experiment [5], 95.8% (inactive); in experiment [6] (setting [9]) it was 84.7%; in experiment [6] (setting [10]), 95.8%. Besides, the Her2 level in experiment [2] was 97.5% (inactive). Moreover, the differential viability (reversal) in experiment [6] (H69AR cells + 2 uM doxorubicin) is 11.2% (inactive). In addition, the inhibition in experiment [7] is -8.55% (inactive); in experiment [8], -1.45% (inactive).
As for `O/N=C/c1ccc(OCC(O)COc2ccc(/C=N/O)cc2)cc1`, the viability is 89.5% in experiment [1]; 89.5% (inactive) in experiment [3]; 75.9% (inactive) in experiment [4]; 90.1% (inactive) in experiment [5]; 91.3% in experiment [6] (setting [9]); 90.1% in experiment [6] (setting [10]). Besides, the Her2 level in experiment [2] is 112% (inactive). The differential viability (reversal) in experiment [6] (H69AR cells + 2 uM doxorubicin) is -1.19% (inactive). Besides, the inhibition in experiment [7] is -1.54% (inactive); in experiment [8], 4.83% (inactive).
`c1ccc(CCn2nnnc2C(c2cccs2)N2CCOCC2)cc1` (stereo not given): the viability in experiment [1] is 102%; in experiment [3], 102% (inactive); in experiment [4], 99.2% (inactive); in experiment [5] it was 107% (inactive); in experiment [6] (setting [9]) it was 94%; in experiment [6] (setting [10]) it was 107%. For the same molecule, in experiment [2], the Her2 level was 77.5% (inactive). Besides, the differential viability (reversal) in experiment [6] (H69AR cells + 2 uM doxorubicin) was 12.8% (inactive). Further, the inhibition in experiment [7] was -5.62% (inactive); in experiment [8], -1.59% (inactive).
Regarding `O=C1CC(c2ccc(F)c(Br)c2)C2=C(CCCC2=O)N1` (stereo not given), the viability is 102% in experiment [1]; 102% (inactive) in experiment [3]; 84.6% (inactive) in experiment [4]; 102% (inactive) in experiment [5]; 96.1% in experiment [6] (setting [9]); 102% in experiment [6] (setting [10]). The Her2 level in experiment [2] is 85.5% (inactive). In experiment [6] (H69AR cells + 2 uM doxorubicin), the differential viability (reversal) was 5.7% (inactive). Also, the inhibition in experiment [7] was -3.95% (inactive); in experiment [8] it was -4.67% (inactive).
As for `COc1ccc(C(CNC(=O)c2ccc(OCC3CCCO3)cc2)N2CCOCC2)cc1` (stereo not given), the viability in experiment [1] is 90%; in experiment [3], 90% (inactive); in experiment [4], 82.9% (inactive); in experiment [5] it was 105% (inactive); in experiment [6] (setting [9]) it was 90.7%; in experiment [6] (setting [10]), 105%. For the same molecule, the Her2 level in experiment [2] is 93.5% (inactive). For the same molecule, in experiment [6] (H69AR cells + 2 uM doxorubicin), the differential viability (reversal) is 13.8% (inactive). The values for the inhibition in experiment [7] and in experiment [8] were -1.33% (inactive) and -2.42% (inactive), respectively.
In the case of `COC(=O)[C@@H](NC(=O)NCc1ccccc1Cl)C(C)C`, the viability in experiment [1] was 95%; in experiment [3], 95% (inactive); in experiment [4] it was 84.9% (inactive); in experiment [5] it was 94.4% (inactive); in experiment [6] (setting [9]) it was 95.9%; in experiment [6] (setting [10]), 94.4%. The Her2 level in experiment [2] was 123% (inactive). Also, the differential viability (reversal) in experiment [6] (H69AR cells + 2 uM doxorubicin) is -1.47% (inactive). For the same molecule, the figures for the inhibition in experiment [7] and in experiment [8] were -1.17% (inactive) and -9.5% (inactive), respectively.
Regarding `CCOc1cccc(-c2nnc3sc(COc4ccc(OC)cc4)nn23)c1`, the viability was 72.5% in experiment [1]; 72.5% (inactive) in experiment [3]; 68.3% (inactive) in experiment [4]; 85.5% (inactive) in experiment [5]; 86.9% in experiment [6] (setting [9]); 85.5% in experiment [6] (setting [10]). In addition, in experiment [2], the Her2 level was 102% (inactive). Further, in experiment [6] (H69AR cells + 2 uM doxorubicin), the differential viability (reversal) was -1.33% (inactive). In addition, the figures for the inhibition in experiment [7] and in experiment [8] were -1.95% (inactive) and -6.39% (inactive), respectively.
Take `CCn1c(=O)c(=O)[nH]c2cc(C(=O)N3CCN(c4ccccc4F)CC3)ccc21`: the viability in experiment [1] was 110%; in experiment [3], 110% (inactive); in experiment [4], 97.1% (inactive); in experiment [5], 98.9% (inactive); in experiment [6] (setting [9]), 93.3%; in experiment [6] (setting [10]), 98.9%. Moreover, in experiment [2], the Her2 level was 91.5% (inactive). For the same molecule, in experiment [6] (H69AR cells + 2 uM doxorubicin), the differential viability (reversal) was 5.58% (inactive). In addition, the results for the inhibition in experiment [7] and in experiment [8] were 0.14% (inactive) and -0.16% (inactive), respectively.
`CCOc1ccccc1NS(=O)(=O)c1c(C)noc1C`: the viability was 97.5% in experiment [1]; 97.5% (inactive) in experiment [3]; 91.3% (inactive) in experiment [4]; 109% (inactive) in experiment [5]; 92.1% in experiment [6] (setting [9]); 109% in experiment [6] (setting [10]). Also, the Her2 level in experiment [2] was 93.5% (inactive). Besides, in experiment [6] (H69AR cells + 2 uM doxorubicin), the differential viability (reversal) was 16.6% (inactive). The inhibition in experiment [7] is -3.42% (inactive); in experiment [8] it was -0.95% (inactive).
In the case of `COc1cc(OC)c(C(=O)Nc2ncn[nH]2)cc1OC`, the viability is 102% in experiment [1]; 102% (inactive) in experiment [3]; 95.4% (inactive) in experiment [4]; 95% (inactive) in experiment [5]; 101% in experiment [6] (setting [9]); 95% in experiment [6] (setting [10]). The Her2 level in experiment [2] was 122% (inactive). In addition, the differential viability (reversal) in experiment [6] (H69AR cells + 2 uM doxorubicin) was -6.38% (inactive). Also, the results for the inhibition in experiment [7] and in experiment [8] were 1.97% (inactive) and -6.72% (inactive), respectively.
Consider `O=C(C1CC1(c1ccccc1)c1ccccc1)N1CCOCC1` (stereo not given), for which the viability was 112% in experiment [1]; 112% (inactive) in experiment [3]; 99.3% (inactive) in experiment [4]; 98.8% (inactive) in experiment [5]; 87.3% in experiment [6] (setting [9]); 98.8% in experiment [6] (setting [10]). Further, the Her2 level in experiment [2] is 106% (inactive). Also, the differential viability (reversal) in experiment [6] (H69AR cells + 2 uM doxorubicin) is 11.4% (inactive). In addition, the inhibition in experiment [7] is -5.6% (inactive); in experiment [8], 1.45% (inactive).
In the case of `COc1ccc(CNC(=O)c2cc3c(=O)n4ccccc4nc3n(Cc3ccco3)c2=N)cc1`, the viability is 114% in experiment [1]; 114% (inactive) in experiment [3]; 105% (inactive) in experiment [4]; 110% (inactive) in experiment [5]; 76.9% in experiment [6] (setting [9]); 110% in experiment [6] (setting [10]). The Her2 level in experiment [2] is 97.5% (inactive). In addition, in experiment [6] (H69AR cells + 2 uM doxorubicin), the differential viability (reversal) is 33% (inactive). For the same molecule, the results for the inhibition in experiment [7] and in experiment [8] were -0.39% (inactive) and -5.08% (inactive), respectively.

The values are drawn from PubChem BioAssay.
